Source: ChEMBL document CHEMBL4196126, “Optimization of 3-Pyrimidin-4-yl-oxazolidin-2-ones as Orally Bioavailable and Brain Penetrant Mutant IDH1 Inhibitors” (ACS Med Chem Lett, 2018)
Converted amounts (≈) assume the structure as drawn. Each block holds one molecule with its values, some of them ahead of it.

Columns and labels:
Mus musculus [1] = assay: In vivo inhibition of IDH1 R132H mutant in HSD athymic nude mouse tumor xenografted with human HCT116 cells assessed as reduction in 2-HG level at 150 mg/kg, po measured 16 to 24 hrs post dose by LC-MS/MS analysis relative to control; type: functional; details: HCT-116, po
Procedure, shortened: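 Mice bearing HCT116-IDH1 R132H/+ xenograft tumors received a single 150 mg/kg oral dose. 2-HG was measured in tumor tissue and expressed as percent inhibition relative to vehicle-treated tumors over a 16−24 h post-dose window. Plasma drug concentrations were measured alongside.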

[2] = Plasma protein binding in rat plasma at 5 uM after 4 hrs by rapid equilibrium dialysis based LC/MS/MS method
[3] = Oral bioavailability in Sprague-Dawley rat at 10 mg/kg by mass spectrometry based HPLC method; type: ADME, organism-based; details: in vivo
Procedure, shortened: (§1)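 Rats and mice received a single 1 mg/kg intravenous dose and a 10 mg/kg oral dose. Plasma clearance was taken from the intravenous arm. Oral AUC and oral bioavailability were taken from the oral arm.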

Mus musculus [4] = assay: Time at which unbound plasma concentration stays above cellular IDH1 R132H mutant inhibitory IC50 in HSD athymic nude mouse xenografted with human HCT116 cells; type: ADME, organism-based; details: in vivo
Procedure, shortened: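 After a single 150 mg/kg oral dose in HCT116-IDH1 R132H/+ xenograft mice, unbound plasma concentration was estimated from total plasma levels corrected by mouse plasma protein binding. It was then followed over time against the HCT116-IDH1 R132H/+ cellular IC50.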

Homo sapiens [5] = species on record: Homo sapiens; assay: Selectivity ratio of IC50 for wild-type IDH1 (unknown origin) to IC50 for IDH1 R132C mutant (unknown origin)
[6] = AUC in C57BL/6 mouse at 10 mg/kg, po by mass spectrometry based HPLC method; type: ADME, organism-based; details: in vivo; procedure, shortened: as §1
[7] = AUC in Sprague-Dawley rat at 10 mg/kg, po by mass spectrometry based HPLC method; type: ADME, organism-based; details: in vivo; procedure, shortened: as §1
[8] = Oral bioavailability in C57BL/6 mouse at 10 mg/kg by mass spectrometry based HPLC method; type: ADME, organism-based; details: in vivo; procedure, shortened: as §1
[9] = target: T1, Isocitrate dehydrogenase [NADP] cytoplasmic (Homo sapiens, UniProt O75874, R132H); assay: Inhibition of IDH1 R132H mutant (unknown origin) expressed in HCT116 cells assessed as reduction in 2-HG levels after 48 hrs by LC-MS/MS analysis; type: cell-based
T1 sequence (O75874 2-414 R132H limits assumed): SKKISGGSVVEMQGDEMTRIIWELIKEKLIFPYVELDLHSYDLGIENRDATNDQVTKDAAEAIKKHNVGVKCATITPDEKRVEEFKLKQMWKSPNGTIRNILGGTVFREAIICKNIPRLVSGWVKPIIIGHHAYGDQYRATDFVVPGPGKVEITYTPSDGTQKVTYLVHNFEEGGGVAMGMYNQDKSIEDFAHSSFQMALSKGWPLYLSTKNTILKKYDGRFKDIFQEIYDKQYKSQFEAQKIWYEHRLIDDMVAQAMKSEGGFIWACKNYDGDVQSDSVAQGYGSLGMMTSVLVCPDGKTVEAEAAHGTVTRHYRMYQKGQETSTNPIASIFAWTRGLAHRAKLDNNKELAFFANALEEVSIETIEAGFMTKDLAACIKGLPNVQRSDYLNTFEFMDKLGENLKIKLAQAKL

[10] = target: Isocitrate dehydrogenase [NADP] cytoplasmic (Homo sapiens, UniProt O75874); assay: Inhibition of wild-type IDH1 (unknown origin) assessed as NADPH production using isocitrate as substrate by fluorescence assay
Chain of Isocitrate dehydrogenase [NADP] cytoplasmic (Homo sapiens, UniProt O75874) (O75874 whole entry): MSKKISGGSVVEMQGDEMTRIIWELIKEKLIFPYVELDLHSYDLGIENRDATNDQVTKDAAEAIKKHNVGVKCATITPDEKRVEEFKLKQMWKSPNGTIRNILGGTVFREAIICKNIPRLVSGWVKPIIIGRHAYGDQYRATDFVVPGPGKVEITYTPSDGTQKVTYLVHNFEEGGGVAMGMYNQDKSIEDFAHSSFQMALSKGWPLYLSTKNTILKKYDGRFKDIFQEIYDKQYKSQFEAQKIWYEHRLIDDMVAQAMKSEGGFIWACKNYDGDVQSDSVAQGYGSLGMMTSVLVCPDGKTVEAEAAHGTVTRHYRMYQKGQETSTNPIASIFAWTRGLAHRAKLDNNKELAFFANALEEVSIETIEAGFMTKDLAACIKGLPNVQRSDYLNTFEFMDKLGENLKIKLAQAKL

Homo sapiens [11] = species on record: Homo sapiens; assay: Selectivity ratio of IC50 for wild-type IDH1 (unknown origin) to IC50 for IDH1 R132H mutant (unknown origin)
[12] = Plasma protein binding in mouse plasma at 5 uM after 4 hrs by rapid equilibrium dialysis based LC/MS/MS method
[13] = Clearance in Sprague-Dawley rat plasma at 1 mg/kg, iv or 10 mg/kg, po by mass spectrometry based HPLC method; type: ADME, organism-based; procedure, shortened: as §1
[14] = Intrinsic clearance in rat liver microsomes at 1 uM in presence of NADPH by LC-MS/MS analysis; type: ADME, microsome; details: read-out: CLH
[15] = target: Isocitrate dehydrogenase [NADP] cytoplasmic (Homo sapiens, UniProt O75874, R132C); assay: Inhibition of IDH1 R132C mutant (unknown origin) assessed as NADPH consumption using alpha-ketoglutarate as substrate by fluorescence assay
Chain of Isocitrate dehydrogenase [NADP] cytoplasmic (Homo sapiens, UniProt O75874, R132C) (O75874 2-414 R132C limits assumed): as the sequence (O75874 2-414 R132H limits assumed) above, with H131C counted along it

[16] = Ratio of AUC in Sprague-Dawley rat brain to plasma at 1 mg/kg, iv or 10 mg/kg, po; type: ADME, organism-based; details: read-out: Ratio AUC
[17] = target: T1, Isocitrate dehydrogenase [NADP] cytoplasmic; assay: Inhibition of IDH1 R132H mutant (unknown origin) assessed as NADPH consumption using alpha-ketoglutarate as substrate by fluorescence assay
[18] = Clearance in C57BL/6 mouse plasma at 1 mg/kg, iv or 10 mg/kg, po by mass spectrometry based HPLC method; type: ADME, organism-based; procedure, shortened: as §1
[19] = Solubility of the compound at pH 6.8; type: physicochemical; details: buffer
[20] = Intrinsic clearance in mouse liver microsomes; type: ADME, microsome; details: read-out: CLH
[21] = target: T1, Isocitrate dehydrogenase [NADP] cytoplasmic; assay: Inhibition of IDH1 R132H mutant (unknown origin) using alphaKG as substrate in presence of NADPH by LC-MS/MS analysis
[22] = Intrinsic clearance in human liver microsomes; type: ADME, microsome; details: read-out: CLH

- PPB at 4 h, 5 µM [2]: 0.98
- bioavailability [3]: 127%
- Time (Mus musculus [4]): 24 h
- Ratio IC50 (Homo sapiens [5]): 50 to 100
- AUC [6]: 172 µM·h
- AUC [7]: 180 µM·h
- bioavailability [8]: 149%
- IC50 [9]: 39 nM
- IC50 [10]: 2520 nM
- Ratio IC50 (Homo sapiens [11]): 50 to 100
- PPB at 4 h, 5 µM [12]: 0.98
- clearance [13]: 2.6 mL/min/kg
- microsomal CLint at 1 µM [14]: 7 to 7.7 µL/min/mg
- IC50 [15]: 45 nM
- Kp [16]: 0.17
- IC50 [17]: 21 nM
- clearance [18]: 5 mL/min/kg
- solubility [19]: 124 µM (≈ 55.8 µg/mL)
- microsomal CLint [20]: 11 µL/min/mg
Structure (SMILES): C[C@H](Nc1nccc(N2C(=O)OC[C@@H]2CF)n1)c1cn(-c2ccc(C(F)(F)F)cc2)cn1
- inhibition in vivo at 150 mg/kg (Mus musculus [1]): > 90%

- microsomal CLint at 1 µM [14]: 302 µL/min/mg
Structure (SMILES): CC(C)[C@H]1COC(=O)N1c1ccnc(N[C@@H](C)c2nc(-c3ccc(Cl)cc3)no2)n1

- IC50 [9]: 240 nM
- microsomal CLint at 1 µM [14]: 237 µL/min/mg
Structure (SMILES): C[C@H](Nc1ncc(F)c(N2C(=O)OC[C@@H]2[C@@H](C)F)n1)c1cn(-c2ccc(Cl)cc2)cn1

- IC50 [9]: 30 nM
- microsomal CLint at 1 µM [14]: 75 µL/min/mg
Structure (SMILES): C[C@H](Nc1nccc(N2C(=O)OC[C@@H]2CF)n1)c1cn(-c2ccc(Cl)cc2)cn1

- bioavailability [3]: 67%
- AUC [7]: 14 µM·h
- IC50 [9]: 47 nM
- clearance [13]: 17 mL/min/kg
- microsomal CLint at 1 µM [14]: 101 to 103 µL/min/mg
Structure (SMILES): C[C@H](Nc1ncc(F)c(N2C(=O)OC[C@@H]2C)n1)c1cn(-c2ccc(Cl)cc2)cn1

- IC50 [21]: 39 nM
- microsomal CLint at 1 µM [14]: 238 µL/min/mg
Structure (SMILES): CC(C)[C@H]1COC(=O)N1c1ccnc(N[C@@H](C)c2ncc(Oc3ccc(F)cc3)cn2)n1

- IC50 [9]: 22 nM
- microsomal CLint at 1 µM [14]: 272 µL/min/mg
Structure (SMILES): C[C@H](Nc1ncc(F)c(N2C(=O)OC[C@@H]2[C@H](C)F)n1)c1cn(-c2ccc(Cl)cc2)cn1

- IC50 [9]: 15 nM
- microsomal CLint at 1 µM [14]: 489 µL/min/mg
Structure (SMILES): CC(C)[C@H]1COC(=O)N1c1ccnc(N[C@@H](C)c2cn(-c3ccc(Cl)cc3)cn2)n1

- IC50 [21]: 610 nM
- microsomal CLint at 1 µM [14]: 924 µL/min/mg
Structure (SMILES): CC(C)[C@H]1COC(=O)N1c1ccnc(N[C@@H](C)c2nc(-c3ccccc3Cl)no2)n1

- IC50 [9]: 24 nM
- microsomal CLint at 1 µM [14]: 28 µL/min/mg
Structure (SMILES): C[C@H](Nc1ncc(F)c(N2C(=O)OC[C@@H]2CF)n1)c1cn(-c2ccc(Cl)cc2)cn1

- microsomal CLint at 1 µM [14]: 170 µL/min/mg
Structure (SMILES): C[C@H](Nc1ncc(F)c(N2C(=O)OC(C)(C)C2(C)C)n1)c1nc(-c2ccc(Cl)cc2)no1

- microsomal CLint at 1 µM [14]: 148 µL/min/mg
Structure (SMILES): C[C@H](Nc1nccc(N2C(=O)OC[C@@H]2[C@H](C)F)n1)c1cn(-c2ccc(Cl)cc2)cn1

- IC50 [9]: 500 nM
- microsomal CLint at 1 µM [14]: 34 µL/min/mg
- microsomal CLint [22]: 59 µL/min/mg
- microsomal CLint [20]: 73 µL/min/mg
Structure (SMILES): C[C@H](Nc1ncc(F)c(N2CCOC2=O)n1)c1cn(-c2ccc(Cl)cc2)cn1

- IC50 [21]: 8800 nM
- microsomal CLint at 1 µM [14]: 35 µL/min/mg
Structure (SMILES): CC(Nc1nccc(N2CCOC2=O)n1)c1ncc(Oc2ccc(F)cc2)cn1 (racemic)

- IC50 [9]: 13 nM
- microsomal CLint at 1 µM [14]: 448 µL/min/mg
Structure (SMILES): CC[C@H]1COC(=O)N1c1nc(N[C@@H](C)c2cn(-c3ccc(Cl)cc3)cn2)ncc1F

- PPB at 4 h, 5 µM [2]: 0.95
- bioavailability [3]: 82%
- AUC [7]: 15 µM·h
- PPB at 4 h, 5 µM [12]: 0.92
- clearance [13]: 20 mL/min/kg
- Kp [16]: < 0.1
- solubility [19]: 422 µM (≈ 188 µg/mL)
Structure (SMILES): C[C@H](Nc1nccc(N2C(=O)OC[C@@H]2[C@H](C)F)n1)c1cn(-c2ccc(C(F)F)cc2)cn1
